Measurements as given in ChEMBL document CHEMBL4613269, “2-((4-Arylpiperazin-1-yl)methyl)benzonitrile Derivatives as Orally Available Inhibitors of Hepatitis C Virus with a Novel Mechanism of Action” (J Med Chem, 2020).
The source made the active and inactive calls. No cut-off for these calls is given here.

Assays:
[1] = Cytotoxicity in human Huh7.5 cells assessed as reduction in cell viability incubated for 96 hrs by MTT assay; type: cell-based
How it was run: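 Huh7.5 cells seeded 24 h before compound addition. Viability read by MTT at 96 h. Eight-step 1:5 serial dilutions in triplicate; CC50 by Reed & Muench; three independent experiments.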

Hepatitis C virus [2] = assay: Antiviral activity against HCV J6/JFH/JC1 infected in human Huh7.5 cells incubated for 72 hrs by In-Cell Western assay; type: functional, organism-based, Hepacivirus hominis; settings: J6/JFH/JC1, Huh7.5, 72 h
How it was run: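 Huh7.5 cells infected with HCVcc (MOI 0.1) and treated with compound at the same time for 72 h. Cells fixed with PFA, permeabilized, then stained for HCV Core and GAPDH with IR-dye secondaries. Core signal normalized to GAPDH. Eight-step 1:5 dilutions in triplicate; EC50 by Reed & Muench; mean of three experiments.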

[3] = Selectivity index, ratio of CC50 for cytotoxicity in human Huh7.5 cells assessed as reduction in cell viability incubated for 96 hrs by MTT assay to EC50 for antiviral activity against HCV J6/JFH/JC1 infected in human Huh7.5 cells incubated for 72 hrs by In-Cell Western assay; type: toxicity, cell-based; settings: read-out: Ratio CC50/EC50
How it was run: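 HCVcc (MOI=0.1) infected Huh7.5 cells co-treated with eight-step 1:5 serial dilutions, triplicate wells. After 72 h, fixed, permeabilized, and stained for HCV Core and GAPDH with IR-dye secondaries. Core normalized to GAPDH. CC50 came from MTT at 96 h in uninfected Huh7.5 cells. EC50/CC50 were derived by Reed & Muench, mean ± SD of three independent experiments.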

Hepatitis C virus [4] = assay: Antiviral activity against HCV GS4.3 infected in human Huh7.5 cells assessed as reduction in viral NS3 protein levels at 1 uM incubated for 72 hrs by Western blot assay; type: functional, organism-based; settings: Hepacivirus hominis
Hepatitis C virus [5] = assay: Antiviral activity against HCV GS4.3 infected in human Huh7.5 cells assessed as reduction in viral replication at 0.3125 to 5 uM simultaneously treated with viral infection for 4 hrs and measured after 72 hrs by In-Cell Western assay; type: functional, organism-based; settings: Hepacivirus hominis
How it was run: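 Huh7.5 cells infected with HCV while incubated with compound, either for 4 h across a concentration series or at 1.0 µM for varied times down to 15 min. Supernatant then replaced with fresh medium. Intracellular Core protein measured by In-Cell Western at 72 h.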

Hepatitis C virus [6] = assay: Antiviral activity against HCV genotype 1b pseudoparticle infected in human Huh7.5 cells assessed as reduction in viral replication at 10 uM; type: functional, organism-based; settings: Hepacivirus hominis, subtype 1b
How it was run: (§1)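 Genotype 1b or 2a HCV pseudoparticles made by co-transfecting HEK 293T cells with envelope and luciferase-reporter HIV plasmids; input standardized by luciferase. Huh7.5 cells co-incubated with compound and HCVpp for 4 h at 37°C, washed, then luciferase read at 72 h.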

Hepatitis C virus [7] = assay: Antiviral activity against HCV genotype 2a pseudoparticle infected in human Huh7.5 cells assessed as reduction in viral replication at 10 uM; type: functional, organism-based; settings: Hepacivirus hominis, subtype 2a; how it was run: as §1
Hepatitis C virus [8] = assay: Antiviral activity against wild type HCV by qRT-PCR analysis based by Reed-Muench method; type: functional, organism-based, Hepacivirus hominis
How it was run: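 Huh7.5 cells seeded 24 h, then infected with wild-type (or mutant) HCV with compound added at the same time. Incubated 72 h. Intracellular HCV RNA measured by qRT-PCR, 2^-ΔCt method, normalized to GAPDH. Eight-step 1:5 serial dilutions in triplicate; EC50 by Reed & Muench; three independent experiments.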

Hepatitis C virus [9] = assay: Antiviral activity against HCV expressing NS3 A156T mutant by qRT-PCR analysis based by Reed-Muench method; type: functional, organism-based, Hepacivirus hominis
How it was run: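 Huh7.5 cells seeded at 3×10^4/cm², infected 24 h later with wild-type or mutant HCV stock while compound or solvent was added at the same time. Intracellular HCV RNA measured by qRT-PCR at 72 h, normalised to GAPDH, 2^-ΔCT method. EC50 by Reed & Muench from eight-step 1:5 serial dilutions, triplicate wells.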

Hepatitis C virus [10] = assay: Antiviral activity against HCV genotype 1b pseudoparticle infected in human Huh7.5 cells assessed as reduction in viral replication at 2 to 4 uM; type: functional, organism-based; settings: Hepacivirus hominis, subtype 1b; how it was run: as §1
Hepatitis C virus [11] = assay: Antiviral activity against HCV genotype 2a pseudoparticle infected in human Huh7.5 cells assessed as reduction in viral replication at 2 to 4 uM; type: functional, organism-based; settings: Hepacivirus hominis, subtype 2a; how it was run: as §1
Influenza A virus = assay: Antiviral activity against influenza A virus H3N2/95-359 infected in MDCK cells assessed as reduction in virus-induced cytopathic effect incubated for 48 hrs by Reed-Muench method; type: functional, organism-based; settings: H3N2/95-359, MDCK
[12] = Cytotoxicity in MDCK cells assessed as reduction in cell viability; type: cell-based, Canis lupus familiaris; settings: dog
[13] = Selectivity index, ratio of CC50 for cytotoxicity in MDCK cells to EC50 for Antiviral activity against influenza A virus H3N2/95-359 infected in MDCK cells; type: toxicity, cell-based; settings: dog, read-out: Ratio CC50/EC50

CCC[C@H](NC(=O)[C@@H]1[C@H]2CCC[C@H]2CN1C(=O)[C@@H](NC(=O)[C@@H](NC(=O)c1cnccn1)C1CCCCC1)C(C)(C)C)C(=O)C(=O)NC1CC1 [TELAPREVIR]
CC50 at 96 h [1]: 55 µM | EC50 (Hepatitis C virus [2]): 0.146 µM | selectivity ratio [3]: 377 | Activity (Hepatitis C virus [4]): Active | Activity (Hepatitis C virus [5]): inactive | Activity (Hepatitis C virus [6]): inactive | Activity (Hepatitis C virus [7]): inactive | EC50 (Hepatitis C virus [8]): 0.0078 µM | EC50 (Hepatitis C virus [9]): 1.21 µM

Cc1nc(Nc2ncc(C(=O)Nc3c(C)cccc3Cl)s2)cc(N2CCN(CCO)CC2)n1
Activity (Hepatitis C virus [10]): Active | Activity (Hepatitis C virus [11]): Active

CCOC(=O)C1=C[C@@H](OC(CC)CC)[C@H](NC(C)=O)[C@@H](N)C1 [OSELTAMIVIR]
EC50 (Influenza A virus): 2.14 µM | CC50 [12]: > 640 µM | selectivity ratio [13]: > 299
